Experimental findings from ChEMBL document CHEMBL1154713, “Molecular iodine promoted synthesis of new pyrazolo[3,4-d]pyrimidine derivatives as potential antibacterial agents” (2010) are described below.

What all share (type): functional
Assay [1] can be described thus: Antibacterial activity against Escherichia coli HB101 BA 7601C at 400 ug/ml after 24 hrs by disk diffusion sensitivity assay. The settings on record: read-out: IZ. The method in brief: (§1)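 Disc diffusion on Mueller–Hinton agar poured 5 mm deep, swabbed with 1.2 × 10⁸ CFU/mL bacterial suspension (0.5 McFarland). Compounds dissolved in DMF, diluted with ethanol to 100–600 µg/mL solutions, loaded onto 6.25 mm filter-paper discs. Discs placed in triplicate, incubated 24 h at 37 °C. Average inhibition zone reported, maximum across concentrations shown. Streptomycin used as standard.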
(Agar diffusion results depend on both activity and mobility in agar.)

Assay [2] concerns Pseudomonas aeruginosa. The experiment in a line: Antibacterial activity against Pseudomonas aeruginosa PTCC 1431 at 400 ug/ml after 24 hrs by disk diffusion sensitivity assay. The settings on record: PTCC 1431, 24 h, read-out: IZ. In outline: as §1
Assay [3] relates to Staphylococcus aureus. The assay can be described thus: Antibacterial activity against Staphylococcus aureus PTCC 1074 at 400 ug/ml after 24 hrs by disk diffusion sensitivity assay. The settings on record: PTCC 1074, 24 h, read-out: IZ. In outline: as §1
The test system of assay [4] is Bacillus subtilis. The assay can be described thus: Antibacterial activity against Bacillus subtilis PTCC 1365 at 400 ug/ml after 24 hrs by disk diffusion sensitivity assay. The settings on record: PTCC 1365, 24 h, read-out: IZ. In outline: as §1
Assay [5] relates to Bacillus subtilis. The assay can be described thus: Antibacterial activity against Bacillus subtilis PTCC 1365 at 100 ug/ml after 24 hrs by disk diffusion sensitivity assay. The settings on record: PTCC 1365, 24 h, read-out: IZ. The method in brief:
as §1

Assay [6] can be described thus: Antibacterial activity against Escherichia coli HB101 BA 7601C at 100 ug/ml after 24 hrs by disk diffusion sensitivity assay. The settings on record: read-out: IZ. In outline: as §1
Assay [7] deals with Pseudomonas aeruginosa. The experiment in a line: Antibacterial activity against Pseudomonas aeruginosa PTCC 1431 at 100 ug/ml after 24 hrs by disk diffusion sensitivity assay. The settings on record: PTCC 1431, 24 h, read-out: IZ. The method in brief: as §1
Assay [8] relates to Staphylococcus aureus. The assay can be described thus: Antibacterial activity against Staphylococcus aureus PTCC 1074 at 100 ug/ml after 24 hrs by disk diffusion sensitivity assay. The settings on record: PTCC 1074, 24 h, read-out: IZ. In outline:
as §1

The subject of assay [9] is Bacillus subtilis. The experiment in a line: Antibacterial activity against Bacillus subtilis PTCC 1365 at 500 ug/ml after 24 hrs by disk diffusion sensitivity assay. The settings on record: PTCC 1365, 24 h, read-out: IZ. The method in brief: as §1
Assay [10] is described as follows: Antibacterial activity against Escherichia coli HB101 BA 7601C at 500 ug/ml after 24 hrs by disk diffusion sensitivity assay. The settings on record: read-out: IZ. In outline: as §1
For assay [11], the system named is Pseudomonas aeruginosa. The experiment in a line: Antibacterial activity against Pseudomonas aeruginosa PTCC 1431 at 500 ug/ml after 24 hrs by disk diffusion sensitivity assay. The settings on record: PTCC 1431, 24 h, read-out: IZ. The method in brief:
as §1

In assay [12] the test system is Staphylococcus aureus. The experiment in a line: Antibacterial activity against Staphylococcus aureus PTCC 1074 at 500 ug/ml after 24 hrs by disk diffusion sensitivity assay. The settings on record: PTCC 1074, 24 h, read-out: IZ. In outline:
as §1

Assay [13] deals with Bacillus subtilis. The experiment in a line: Antibacterial activity against Bacillus subtilis PTCC 1365 at 300 ug/ml after 24 hrs by disk diffusion sensitivity assay. The settings on record: PTCC 1365, 24 h, read-out: IZ. The method in brief:
as §1

Assay [14] in a line: Antibacterial activity against Escherichia coli HB101 BA 7601C at 300 ug/ml after 24 hrs by disk diffusion sensitivity assay. The settings on record: read-out: IZ. The method in brief:
as §1

Assay [15] deals with Pseudomonas aeruginosa. The assay can be described thus: Antibacterial activity against Pseudomonas aeruginosa PTCC 1431 at 300 ug/ml after 24 hrs by disk diffusion sensitivity assay. The settings on record: PTCC 1431, 24 h, read-out: IZ. The method in brief:
as §1

In assay [16] the test system is Staphylococcus aureus. The assay can be described thus: Antibacterial activity against Staphylococcus aureus PTCC 1074 at 300 ug/ml after 24 hrs by disk diffusion sensitivity assay. The settings on record: PTCC 1074, 24 h, read-out: IZ. The method in brief:
as §1

The subject of assay [17] is Bacillus subtilis. The assay can be described thus: Antibacterial activity against Bacillus subtilis PTCC 1365 at 200 ug/ml after 24 hrs by disk diffusion sensitivity assay. The settings on record: PTCC 1365, 24 h, read-out: IZ. In outline: as §1
Assay [18] is described as follows: Antibacterial activity against Escherichia coli HB101 BA 7601C at 200 ug/ml after 24 hrs by disk diffusion sensitivity assay. The settings on record: read-out: IZ. The method in brief:
as §1

Assay [19] concerns Pseudomonas aeruginosa. The assay can be described thus: Antibacterial activity against Pseudomonas aeruginosa PTCC 1431 at 200 ug/ml after 24 hrs by disk diffusion sensitivity assay. The settings on record: PTCC 1431, 24 h, read-out: IZ. The method in brief:
as §1

Assay [20] deals with Staphylococcus aureus. The experiment in a line: Antibacterial activity against Staphylococcus aureus PTCC 1074 at 200 ug/ml after 24 hrs by disk diffusion sensitivity assay. The settings on record: PTCC 1074, 24 h, read-out: IZ. The method in brief: as §1
Assay [21] in a line: Antibacterial activity against Escherichia coli HB101 BA 7601C at 10 ug/ml after 24 hrs by disk diffusion sensitivity assay. The settings on record: read-out: IZ.
In assay [22] the test system is Pseudomonas aeruginosa. The assay can be described thus: Antibacterial activity against Pseudomonas aeruginosa PTCC 1431 at 10 ug/ml after 24 hrs by disk diffusion sensitivity assay. The settings on record: PTCC 1431, 24 h, read-out: IZ.
Assay [23] has as its system Staphylococcus aureus. The experiment in a line: Antibacterial activity against Staphylococcus aureus PTCC 1074 at 10 ug/ml after 24 hrs by disk diffusion sensitivity assay. The settings on record: PTCC 1074, 24 h, read-out: IZ.
Assay [24] relates to Bacillus subtilis. The experiment in a line: Antibacterial activity against Bacillus subtilis PTCC 1365 at 10 ug/ml after 24 hrs by disk diffusion sensitivity assay. The settings on record: PTCC 1365, 24 h, read-out: IZ.

On to `O=c1[nH]c(-c2ccc(Cl)cc2)nc2c1cnn2-c1ccc([N+](=O)[O-])cc1[N+](=O)[O-]`, for which the zone of inhibition at 400 µg/mL in assay [1] amounted to 10.5 mm; in assay [2], 8 mm; in [3], 8.5 mm; in [4], 15 mm.

On to `O=c1[nH]c(-c2ccc(Br)cc2)nc2c1cnn2-c1ccc([N+](=O)[O-])cc1[N+](=O)[O-]`, for which the zone of inhibition at 100 µg/mL came to 9 mm in assay [5], 17 mm in [6], 10 mm in assay [7] and 9 mm in assay [8].

In the case of `O=c1[nH]c(-c2cccc(O)c2)nc2c1cnn2-c1ccc([N+](=O)[O-])cc1[N+](=O)[O-]`, the zone of inhibition at 500 µg/mL came to 12 mm in [9], 12 mm in [10], 9.5 mm in assay [11] and 16 mm in [12].

As for `O=c1[nH]c(-c2ccc([N+](=O)[O-])cc2)nc2c1cnn2-c1ccc([N+](=O)[O-])cc1[N+](=O)[O-]`, the zone of inhibition at 300 µg/mL amounted to 9 mm in [13], 9 mm in [14], 13.5 mm in [15] and 8.5 mm in [16].

For the molecule `O=c1[nH]c(-c2cccc([N+](=O)[O-])c2)nc2c1cnn2-c1ccc([N+](=O)[O-])cc1[N+](=O)[O-]`, the zone of inhibition at 400 µg/mL in assay [1] turned out to be 8 mm; in assay [2], 9 mm; in [3], 15 mm; in assay [4], 11 mm.

As to `Cc1ccc(-c2nc3c(cnn3-c3ccc([N+](=O)[O-])cc3[N+](=O)[O-])c(=O)[nH]2)cc1`, the zone of inhibition at 200 µg/mL was 9 mm in assay [17], 9 mm in assay [18], 7.5 mm in [19] and 13 mm in assay [20].

In the case of `O=c1[nH]c(-c2ccccc2O)nc2c1cnn2-c1ccc([N+](=O)[O-])cc1[N+](=O)[O-]`, the zone of inhibition at 500 µg/mL came out at 9 mm in assay [9], 7 mm in assay [10], 16 mm in assay [11] and 9 mm in [12].

As to `CN[C@@H]1[C@H](O[C@H]2[C@H](O[C@H]3[C@H](O)[C@@H](O)[C@H](N=C(N)N)[C@@H](O)[C@@H]3N=C(N)N)O[C@@H](C)[C@]2(O)C=O)O[C@@H](CO)[C@H](O)[C@H]1O` [STREPTOMYCIN], the zone of inhibition at 10 µg/mL was 17 mm in [21], 10 mm in [22], 15 mm in assay [23] and 10 mm in [24].

In the case of `COc1cccc(-c2nc3c(cnn3-c3ccc([N+](=O)[O-])cc3[N+](=O)[O-])c(=O)[nH]2)c1`, the zone of inhibition at 100 µg/mL was 8 mm in assay [5], 11.5 mm in assay [6], 12.5 mm in assay [7] and 9 mm in assay [8].

On to `O=c1[nH]c(-c2ccccc2)nc2c1cnn2-c1ccc([N+](=O)[O-])cc1[N+](=O)[O-]`, for which the zone of inhibition at 400 µg/mL in [1] was determined as 15 mm; in [2], 9.5 mm; in assay [3], 9 mm; in assay [4], 10 mm.

As for `COc1ccc(-c2nc3c(cnn3-c3ccc([N+](=O)[O-])cc3[N+](=O)[O-])c(=O)[nH]2)cc1`, the zone of inhibition at 100 µg/mL amounted to 10 mm in assay [5], 9.5 mm in [6], 12.5 mm in assay [7] and 10 mm in assay [8].
